Measurements collected from several papers.
Each line is one published result; the experiments were not run side by side.
Target: Sodium-dependent serotonin transporter (SLC6A4, Homo sapiens, UniProt P31645)

Structure (SMILES) | test | setting | quantity | value
CC(=O)N1C[C@@H](CCN2CC=C(c3c[nH]c4cc(Cl)ccc34)CC2)c2ccccc21 | ligand displacement, radioligand | cell membranes | IC50 | 0.0438 µM
CNc1nc2cc(OCCCCN3CCN(c4cccc(Cl)c4Cl)CC3)ccc2s1 | ligand displacement, radioligand | – | Ki | 0.45 µM
C[C@H](N)Cn1ncc2ccc3c(c21)CCCO3 | ligand displacement, radioligand | – | Ki | 62.5 µM
COc1cc(C(=O)N2CC[C@@H](O)[C@@H](N)C2)cc2nc(-c3cc4ccccc4n3CC3CC3)n(C)c12 | transporter uptake | – | IC50 | 50.1 µM
Clc1ccc2c(C3CCN(CCc4c[nH]c5ccccc45)CC3)c[nH]c2c1 | transporter uptake, inhibitor, radiometric | – | Ki | 0.053 µM
OC(c1ccc(F)cc1)C(F)(F)CCN1CCC(O)(c2ccc(Cl)cc2)CC1 (racemic) | ligand displacement, radioligand | – | Ki | 1.99 µM
CN[C@@H](C)C(=O)c1ccccc1 | calcium signal, agonist, fluorescence | – | EC50 | 15.3 µM
CNc1nc(C#Cc2ccc(Br)s2)nc2c1ncn2[C@H]1[C@H](O)[C@H](O)[C@]2(C(=O)OC)C[C@H]12 | ligand displacement, radioligand | cell membranes | Ki | > 10 µM
C[C@@H](NC(=O)[C@@H](N)Cc1ccc(O)cc1)C(=O)NCC(=O)N[C@@H](Cc1ccccc1)C(=O)N(C)CCC[C@@]1(c2ccc(F)cc2)OCc2cc(C#N)ccc21 | ligand displacement, radioligand | – | Ki | 0.28 µM
CCOC(=O)[C@@]12C[C@@H]1[C@@H](n1cnc3c(NC)nc(C#Cc4ccc(Cl)s4)nc31)[C@H](O)[C@@H]2O | ligand displacement, radioligand | cell membranes | Ki | > 10 µM
CC(N)CCc1ccccc1Cl (stereo not shown) | transporter uptake, inhibitor, radiometric | – | Ki | 24 µM
Clc1ccc2c(C3=CCN(CCc4c[nH]c5ccccc45)CC3)c[nH]c2c1 | ligand displacement, radioligand | cell membranes | IC50 | 0.0255 µM
CNC(C)(C)C(=O)c1ccccc1 | calcium signal, agonist, fluorescence | – | EC50 | 12.9 µM
